This is an account of results in ChEMBL document CHEMBL1773048, “Synthesis of glycopeptide dendrimers, dimerization and affinity for Concanavalin A” (Bioorg Med Chem, 2011).

Where a SMILES comes first, the peptide text is derived from it. Bridges are numbered along the chain shown (N, C = ends). Roman numbers before positions name the chains, in order. [ ]: non-standard residue; d: D form. The star is where a group is joined. αMan = OC[C@H]1O[C@H](*)[C@@H](O)[C@@H](O)[C@@H]1O; Mpa = O=C(O)CCS

The nature of assay [1]: Ratio of methyl alpha-D-mannoside IC50 to compound IC50 for binding affinity to Concanavalin A. A digest of the protocol:
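Relative potency is IC50 of methyl α-D-mannoside divided by inhibitor IC50. The reference is measured under the same conditions on the same plate by enhanced-sensitivity ELLA, and reference IC50 values are corrected to a common experimental value.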

A short description of assay [2]: Ratio of methyl alpha-D-mannoside IC50 to compound IC50 for binding affinity to Concanavalin A per carbohydrate moiety. The method in brief: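 Valency-normalised relative potency is IC50 of methyl α-D-mannoside divided by (inhibitor IC50 × n), where n is the number of mannose units. The reference IC50 is measured on the same plate by enhanced-sensitivity ELLA.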

Assay [3] can be described thus: Displacement of yeast mannan from Concanavalin A by Enzyme-linked lectin assay. The method in brief: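 Enhanced-sensitivity ELLA. Yeast mannan (10 µg/mL in PBS with CaCl2 and MnCl2) is coated overnight on plates and blocked 1 h at 37 °C with PBS containing 10 mg/mL BSA. Two-fold serial dilutions of inhibitor are preincubated 1 h at 37 °C with biotinylated Con A (5 µg/mL), transferred to the plates and incubated 1 h at 37 °C. Preformed Neutravidin–biotin-HRP is added for 1 h, then ABTS/H2O2 at pH 4.0. A415 is read after 5 min. IC50 is taken at 50% inhibition, at least triplicate.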

For the compound `NC(=O)[C@H](CCC(=O)O)NC(=O)[C@H](CCCCNC(=O)[C@H](CCCCNC(=O)[C@H](Cc1ccc(O)cc1)NC(=O)CCS[C@H]1O[C@H](CO)[C@@H](O)[C@H](O)[C@@H]1O)NC(=O)[C@H](Cc1ccc(O)cc1)NC(=O)CCS[C@@H]1O[C@@H](CO)[C@H](O)[C@@H](O)[C@H]1O)NC(=O)[C@H](CCCCNC(=O)[C@H](Cc1ccc(O)cc1)NC(=O)CCS[C@H]1O[C@H](CO)[C@@H](O)[C@H](O)[C@@H]1O)NC(=O)[C@H](Cc1ccc(O)cc1)NC(=O)CCS[C@@H]1O[C@@H](CO)[C@H](O)[C@@H](O)[C@H]1O`, the results for the Ratio IC50 in assay [1] and in assay [2] were 14.2 and 3.6, respectively. Further, in assay [3], the IC50 (usually the point on the concentration scale where inhibition reaches its midpoint) stood at 93 µM.
In the same order, the values of `NC(=O)[C@H](CSSC[C@H](NC(=O)[C@H](Cc1ccc(O)cc1)NC(=O)CCS[C@H]1O[C@H](CO)[C@@H](O)[C@H](O)[C@@H]1O)C(N)=O)NC(=O)[C@H](Cc1ccc(O)cc1)NC(=O)CCS[C@H]1O[C@H](CO)[C@@H](O)[C@H](O)[C@@H]1O` (I: [Mpa](αMan)-Tyr-Cys-NH2 / II: [Mpa](αMan)-Tyr-Cys-NH2; disulfide I:3-II:3) are 12.7, 6.4 and 104 µM.
For `O=[N+]([O-])c1ccc(O[C@H]2O[C@H](CO)[C@@H](O)[C@H](O)[C@@H]2O)cc1`, the Ratio IC50 in assay [1] and in assay [2] was 2.1 each time. In addition, the IC50 in assay [3] amounted to 644 µM.
`NC(=O)[C@H](CCCCNC(=O)[C@H](Cc1ccc(O)cc1)NC(=O)CCS[C@H]1O[C@H](CO)[C@@H](O)[C@H](O)[C@@H]1O)NC(=O)[C@H](Cc1ccc(O)cc1)NC(=O)CCS[C@@H]1O[C@@H](CO)[C@H](O)[C@@H](O)[C@H]1O`: the Ratio IC50 in assay [1] came to 8.8; in assay [2], 4.4. Besides, the 50% inhibitory concentration (IC50) in assay [3] was found to be 150 µM.
For the compound `NC(=O)[C@H](CSSC[C@H](NC(=O)[C@H](CCCCNC(=O)[C@H](CCCCNC(=O)[C@H](Cc1ccc(O)cc1)NC(=O)CCS[C@H]1O[C@H](CO)[C@@H](O)[C@H](O)[C@@H]1O)NC(=O)[C@H](Cc1ccc(O)cc1)NC(=O)CCS[C@@H]1O[C@@H](CO)[C@H](O)[C@@H](O)[C@H]1O)NC(=O)[C@H](CCCCNC(=O)[C@H](Cc1ccc(O)cc1)NC(=O)CCS[C@H]1O[C@H](CO)[C@@H](O)[C@H](O)[C@@H]1O)NC(=O)[C@H](Cc1ccc(O)cc1)NC(=O)CCS[C@@H]1O[C@@H](CO)[C@H](O)[C@@H](O)[C@H]1O)C(N)=O)NC(=O)[C@H](CCCCNC(=O)[C@H](CCCCNC(=O)[C@H](Cc1ccc(O)cc1)NC(=O)CCS[C@H]1O[C@H](CO)[C@@H](O)[C@H](O)[C@@H]1O)NC(=O)[C@H](Cc1ccc(O)cc1)NC(=O)CCS[C@@H]1O[C@@H](CO)[C@H](O)[C@@H](O)[C@H]1O)NC(=O)[C@H](CCCCNC(=O)[C@H](Cc1ccc(O)cc1)NC(=O)CCS[C@H]1O[C@H](CO)[C@@H](O)[C@H](O)[C@@H]1O)NC(=O)[C@H](Cc1ccc(O)cc1)NC(=O)CCS[C@@H]1O[C@@H](CO)[C@H](O)[C@@H](O)[C@H]1O`, the Ratio IC50 in assay [1] came out at 660; in assay [2], 83. For the same compound, the IC50 in assay [3] amounted to 2 µM.
In the same order, the values of `N=C(N)NCCC[C@H](NC(=O)[C@H](CCCCNC(=O)[C@H](CCCCNC(=O)[C@H](Cc1ccc(O)cc1)NC(=O)CCS[C@H]1O[C@H](CO)[C@@H](O)[C@H](O)[C@@H]1O)NC(=O)[C@H](Cc1ccc(O)cc1)NC(=O)CCS[C@@H]1O[C@@H](CO)[C@H](O)[C@@H](O)[C@H]1O)NC(=O)[C@H](CCCCNC(=O)[C@H](Cc1ccc(O)cc1)NC(=O)CCS[C@H]1O[C@H](CO)[C@@H](O)[C@H](O)[C@@H]1O)NC(=O)[C@H](Cc1ccc(O)cc1)NC(=O)CCS[C@@H]1O[C@@H](CO)[C@H](O)[C@@H](O)[C@H]1O)C(N)=O` are 21.3, 5.3 and 62 µM.
In the case of `NC(=O)[C@H](CCCCNC(=O)[C@H](CCCCNC(=O)[C@H](Cc1ccc(O)cc1)NC(=O)CCS[C@H]1O[C@H](CO)[C@@H](O)[C@H](O)[C@@H]1O)NC(=O)[C@H](Cc1ccc(O)cc1)NC(=O)CCS[C@@H]1O[C@@H](CO)[C@H](O)[C@@H](O)[C@H]1O)NC(=O)[C@H](CCCCNC(=O)[C@H](Cc1ccc(O)cc1)NC(=O)CCS[C@H]1O[C@H](CO)[C@@H](O)[C@H](O)[C@@H]1O)NC(=O)[C@H](Cc1ccc(O)cc1)NC(=O)CCS[C@@H]1O[C@@H](CO)[C@H](O)[C@@H](O)[C@H]1O`, the Ratio IC50 in assay [1] worked out at 25.4; in assay [2], 6.4. In assay [3], the IC50 was 52 µM.
Consider `CO[C@H]1O[C@H](CO)[C@@H](O)[C@H](O)[C@@H]1O`, for which the Ratio IC50 in assay [1] and in assay [2] was 1 throughout. Moreover, the IC50 in assay [3] stood at 1320 µM.
`NC(=O)[C@H](CCCCNC(=O)[C@H](CO)NC(=O)[C@H](CCCCNC(=O)[C@H](Cc1ccc(O)cc1)NC(=O)CCS[C@@H]1O[C@@H](CO)[C@H](O)[C@@H](O)[C@H]1O)NC(=O)[C@H](Cc1ccc(O)cc1)NC(=O)CCS[C@H]1O[C@H](CO)[C@@H](O)[C@H](O)[C@@H]1O)NC(=O)[C@H](CO)NC(=O)[C@H](CCCCNC(=O)[C@H](Cc1ccc(O)cc1)NC(=O)CCS[C@H]1O[C@H](CO)[C@@H](O)[C@H](O)[C@@H]1O)NC(=O)[C@H](Cc1ccc(O)cc1)NC(=O)CCS[C@H]1O[C@H](CO)[C@@H](O)[C@H](O)[C@@H]1O`: the results for the Ratio IC50 in assay [1] and in assay [2] were 20.6 and 5.2, respectively. This compound also returned an IC50 in assay [3] of 64 µM.
In the same order, the values of `NC(=O)[C@H](CO)NC(=O)[C@H](CCCCNC(=O)[C@H](CCCCNC(=O)[C@H](Cc1ccc(O)cc1)NC(=O)CCS[C@H]1O[C@H](CO)[C@@H](O)[C@H](O)[C@@H]1O)NC(=O)[C@H](Cc1ccc(O)cc1)NC(=O)CCS[C@@H]1O[C@@H](CO)[C@H](O)[C@@H](O)[C@H]1O)NC(=O)[C@H](CCCCNC(=O)[C@H](Cc1ccc(O)cc1)NC(=O)CCS[C@H]1O[C@H](CO)[C@@H](O)[C@H](O)[C@@H]1O)NC(=O)[C@H](Cc1ccc(O)cc1)NC(=O)CCS[C@@H]1O[C@@H](CO)[C@H](O)[C@@H](O)[C@H]1O` are 24, 6 and 55 µM.
Consider `NC(=O)[C@H](CCCCNC(=O)[C@H](CCC(=O)O)NC(=O)[C@H](CCCCNC(=O)[C@H](Cc1ccc(O)cc1)NC(=O)CCS[C@@H]1O[C@@H](CO)[C@H](O)[C@@H](O)[C@H]1O)NC(=O)[C@H](Cc1ccc(O)cc1)NC(=O)CCS[C@H]1O[C@H](CO)[C@@H](O)[C@H](O)[C@@H]1O)NC(=O)[C@H](CCC(=O)O)NC(=O)[C@H](CCCCNC(=O)[C@H](Cc1ccc(O)cc1)NC(=O)CCS[C@H]1O[C@H](CO)[C@@H](O)[C@H](O)[C@@H]1O)NC(=O)[C@H](Cc1ccc(O)cc1)NC(=O)CCS[C@H]1O[C@H](CO)[C@@H](O)[C@H](O)[C@@H]1O`, for which the values for the Ratio IC50 in assay [1] and in assay [2] were 22 and 5.5, respectively. Besides, the IC50 in assay [3] was found to be 60 µM.
The corresponding values for `NC(=O)[C@H](CSSC[C@H](NC(=O)[C@H](CCCCNC(=O)[C@H](Cc1ccc(O)cc1)NC(=O)CCS[C@H]1O[C@H](CO)[C@@H](O)[C@H](O)[C@@H]1O)NC(=O)[C@H](Cc1ccc(O)cc1)NC(=O)CCS[C@@H]1O[C@@H](CO)[C@H](O)[C@@H](O)[C@H]1O)C(N)=O)NC(=O)[C@H](CCCCNC(=O)[C@H](Cc1ccc(O)cc1)NC(=O)CCS[C@H]1O[C@H](CO)[C@@H](O)[C@H](O)[C@@H]1O)NC(=O)[C@H](Cc1ccc(O)cc1)NC(=O)CCS[C@@H]1O[C@@H](CO)[C@H](O)[C@@H](O)[C@H]1O` are 25.4, 6.4 and 52 µM.
The corresponding values for `N=C(N)NCCC[C@H](NC(=O)[C@H](CCCCNC(=O)[C@H](Cc1ccc(O)cc1)NC(=O)CCS[C@@H]1O[C@@H](CO)[C@H](O)[C@@H](O)[C@H]1O)NC(=O)[C@H](Cc1ccc(O)cc1)NC(=O)CCS[C@H]1O[C@H](CO)[C@@H](O)[C@H](O)[C@@H]1O)C(=O)NCCCC[C@H](NC(=O)[C@H](CCCNC(=N)N)NC(=O)[C@H](CCCCNC(=O)[C@H](Cc1ccc(O)cc1)NC(=O)CCS[C@H]1O[C@H](CO)[C@@H](O)[C@H](O)[C@@H]1O)NC(=O)[C@H](Cc1ccc(O)cc1)NC(=O)CCS[C@H]1O[C@H](CO)[C@@H](O)[C@H](O)[C@@H]1O)C(N)=O` are 14.3, 3.6 and 92 µM.
On to `OC[C@H]1OC(O)[C@@H](O)[C@@H](O)[C@@H]1O` (stereo partly drawn) [D-MANNOSE], for which the Ratio IC50 in assay [1] and in assay [2] was 0.13 in each case. In assay [3], the half-inhibitory concentration (IC50) is 10500 µM.
For `NC(=O)[C@H](CCCCNC(=O)[C@H](CCCCNC(=O)[C@H](CCCCNC(=O)[C@H](Cc1ccc(O)cc1)NC(=O)CCS[C@H]1O[C@H](CO)[C@@H](O)[C@H](O)[C@@H]1O)NC(=O)[C@H](Cc1ccc(O)cc1)NC(=O)CCS[C@@H]1O[C@@H](CO)[C@H](O)[C@@H](O)[C@H]1O)NC(=O)[C@H](CCCCNC(=O)[C@H](Cc1ccc(O)cc1)NC(=O)CCS[C@@H]1O[C@@H](CO)[C@H](O)[C@@H](O)[C@H]1O)NC(=O)[C@H](Cc1ccc(O)cc1)NC(=O)CCS[C@@H]1O[C@@H](CO)[C@H](O)[C@@H](O)[C@H]1O)NC(=O)[C@H](CCCCNC(=O)[C@H](CCCCNC(=O)[C@H](Cc1ccc(O)cc1)NC(=O)CCS[C@@H]1O[C@@H](CO)[C@H](O)[C@@H](O)[C@H]1O)NC(=O)[C@H](Cc1ccc(O)cc1)NC(=O)CCS[C@H]1O[C@H](CO)[C@@H](O)[C@H](O)[C@@H]1O)NC(=O)[C@H](CCCCNC(=O)[C@H](Cc1ccc(O)cc1)NC(=O)CCS[C@H]1O[C@H](CO)[C@@H](O)[C@H](O)[C@@H]1O)NC(=O)[C@H](Cc1ccc(O)cc1)NC(=O)CCS[C@H]1O[C@H](CO)[C@@H](O)[C@H](O)[C@@H]1O`, the values for the Ratio IC50 in assay [1] and in assay [2] were 455 and 57, respectively. Moreover, the IC50 in assay [3] was 2.9 µM.
